# Results published in ChEMBL document CHEMBL5058577, “EUbOPEN Chemogenomics Library 2 (Multiplex)” (2022).
# Test system: Fibroblast
# Assay: Multiplex assay against human fibroblast
# Format: toxicity, cell-based
# Procedure, shortened: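 Cells stained live at seeding with Hoechst33342, BioTracker Green Microtubule Cytoskeleton Dye, MitoTracker Red and Annexin V Alexa Fluor 680 were imaged on a CQ1 microscope at 37°C and 5% CO2 after compound addition. Their classification by CellPathfinder machine-learning gating ran from Hoechst high-intensity objects versus normal cells, to healthy, pyknosed or fragmented nuclei among normal cells, to mitotic or apoptotic among pyknosed cells. Tubulin, mitochondrial-mass and membrane-permeability phenotypes are per cents of healthy-nucleus cells.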
# [1] = 12 h, 1 µM, compound concentration 1 uM, replicate 1
# [2] = 12 h, 1 µM, compound concentration 1 uM, replicate 2
# [3] = 12 h, 10 µM, compound concentration 10 uM, replicate 1
# [4] = 12 h, 10 µM, compound concentration 10 uM, replicate 2
# [5] = 24 h, 1 µM, compound concentration 1 uM, replicate 1
# [6] = 24 h, 1 µM, compound concentration 1 uM, replicate 2
# [7] = 24 h, 10 µM, compound concentration 10 uM, replicate 1
# [8] = 24 h, 10 µM, compound concentration 10 uM, replicate 2
# [9] = 48 h, 1 µM, compound concentration 1 uM, replicate 1
# [10] = 48 h, 1 µM, compound concentration 1 uM, replicate 2
# [11] = 48 h, 10 µM, compound concentration 10 uM, replicate 1
# [12] = 48 h, 10 µM, compound concentration 10 uM, replicate 2
smiles,measurement,setting,value
O=C(NCCNCC(O)COc1ccc(O)cc1)N1CCOCC1.O=C(NCCNCC(O)COc1ccc(O)cc1)N1CCOCC1.O=C(O)/C=C/C(=O)O (centres undefined) [XAMOTEROL FUMARATE],Population Apoptotic (%),[1],63%
same,Population Fragmented Nuclei (%),[1],15%
same,Population Healthy Nuclei (%),[1],67%
same,Population Hoechst High Intensity Objects (%),[1],2%
same,Population Membrane Permeable-Phenotype (%),[1],1%
same,Population Mitochondria Different-Phenotype (%),[1],4%
same,Population Mitotic Cells (%),[1],36%
same,Population Normal (%),[1],97%
same,Population Pyknosed Nuclei (%),[1],17%
same,Population Tubulin-Different-Phenotype (%),[1],24%
same,Total Cell Count,[1],114
same,Population Apoptotic (%),[2],43%
same,Population Fragmented Nuclei (%),[2],23%
same,Population Healthy Nuclei (%),[2],53%
same,Population Hoechst High Intensity Objects (%),[2],4%
same,Population Membrane Permeable-Phenotype (%),[2],16%
same,Population Mitochondria Different-Phenotype (%),[2],7%
same,Population Mitotic Cells (%),[2],56%
same,Population Normal (%),[2],95%
same,Population Pyknosed Nuclei (%),[2],23%
same,Population Tubulin-Different-Phenotype (%),[2],55%
same,Total Cell Count,[2],167
same,Population Apoptotic (%),[3],30%
same,Population Fragmented Nuclei (%),[3],21%
same,Population Healthy Nuclei (%),[3],64%
same,Population Hoechst High Intensity Objects (%),[3],4%
same,Population Membrane Permeable-Phenotype (%),[3],2%
same,Population Mitochondria Different-Phenotype (%),[3],5%
same,Population Mitotic Cells (%),[3],70%
same,Population Normal (%),[3],95%
same,Population Pyknosed Nuclei (%),[3],14%
same,Population Tubulin-Different-Phenotype (%),[3],32%
same,Total Cell Count,[3],143
same,Population Apoptotic (%),[4],17%
same,Population Fragmented Nuclei (%),[4],30%
same,Population Healthy Nuclei (%),[4],49%
same,Population Hoechst High Intensity Objects (%),[4],5%
same,Population Membrane Permeable-Phenotype (%),[4],4%
same,Population Mitochondria Different-Phenotype (%),[4],11%
same,Population Mitotic Cells (%),[4],82%
same,Population Normal (%),[4],94%
same,Population Pyknosed Nuclei (%),[4],20%
same,Population Tubulin-Different-Phenotype (%),[4],43%
same,Total Cell Count,[4],154
same,Population Apoptotic (%),[5],68%
same,Population Fragmented Nuclei (%),[5],20%
same,Population Healthy Nuclei (%),[5],63%
same,Population Hoechst High Intensity Objects (%),[5],1%
same,Population Membrane Permeable-Phenotype (%),[5],2%
same,Population Mitochondria Different-Phenotype (%),[5],2%
same,Population Mitotic Cells (%),[5],31%
same,Population Normal (%),[5],98%
same,Population Pyknosed Nuclei (%),[5],15%
same,Population Tubulin-Different-Phenotype (%),[5],25%
same,Total Cell Count,[5],121
same,Population Apoptotic (%),[6],50%
same,Population Fragmented Nuclei (%),[6],28%
same,Population Healthy Nuclei (%),[6],52%
same,Population Hoechst High Intensity Objects (%),[6],2%
same,Population Membrane Permeable-Phenotype (%),[6],18%
same,Population Mitochondria Different-Phenotype (%),[6],6%
same,Population Mitotic Cells (%),[6],50%
same,Population Normal (%),[6],97%
same,Population Pyknosed Nuclei (%),[6],19%
same,Population Tubulin-Different-Phenotype (%),[6],63%
same,Total Cell Count,[6],149
same,Population Apoptotic (%),[7],62%
same,Population Fragmented Nuclei (%),[7],20%
same,Population Healthy Nuclei (%),[7],67%
same,Population Hoechst High Intensity Objects (%),[7],1%
same,Population Membrane Permeable-Phenotype (%),[7],0%
same,Population Mitochondria Different-Phenotype (%),[7],0%
same,Population Mitotic Cells (%),[7],37%
same,Population Normal (%),[7],98%
same,Population Pyknosed Nuclei (%),[7],12%
same,Population Tubulin-Different-Phenotype (%),[7],31%
same,Total Cell Count,[7],135
same,Population Apoptotic (%),[8],42%
same,Population Fragmented Nuclei (%),[8],34%
same,Population Healthy Nuclei (%),[8],54%
same,Population Membrane Permeable-Phenotype (%),[8],5%
same,Population Mitochondria Different-Phenotype (%),[8],8%
same,Population Mitotic Cells (%),[8],57%
same,Population Pyknosed Nuclei (%),[8],11%
same,Population Tubulin-Different-Phenotype (%),[8],41%
same,Total Cell Count,[8],172
same,Population Apoptotic (%),[9],65%
same,Population Fragmented Nuclei (%),[9],27%
same,Population Healthy Nuclei (%),[9],57%
same,Population Hoechst High Intensity Objects (%),[9],1%
same,Population Membrane Permeable-Phenotype (%),[9],1%
same,Population Mitochondria Different-Phenotype (%),[9],2%
same,Population Mitotic Cells (%),[9],35%
same,Population Normal (%),[9],98%
same,Population Pyknosed Nuclei (%),[9],15%
same,Population Tubulin-Different-Phenotype (%),[9],21%
same,Total Cell Count,[9],131
same,Population Apoptotic (%),[10],40%
same,Population Fragmented Nuclei (%),[10],42%
same,Population Healthy Nuclei (%),[10],46%
same,Population Hoechst High Intensity Objects (%),[10],2%
same,Population Membrane Permeable-Phenotype (%),[10],7%
same,Population Mitochondria Different-Phenotype (%),[10],4%
same,Population Mitotic Cells (%),[10],60%
same,Population Normal (%),[10],97%
same,Population Pyknosed Nuclei (%),[10],10%
same,Population Tubulin-Different-Phenotype (%),[10],65%
same,Total Cell Count,[10],140
same,Population Apoptotic (%),[11],56%
same,Population Fragmented Nuclei (%),[11],25%
same,Population Healthy Nuclei (%),[11],62%
same,Population Hoechst High Intensity Objects (%),[11],4%
same,Population Membrane Permeable-Phenotype (%),[11],1%
same,Population Mitochondria Different-Phenotype (%),[11],3%
same,Population Mitotic Cells (%),[11],43%
same,Population Normal (%),[11],95%
same,Population Pyknosed Nuclei (%),[11],11%
same,Population Tubulin-Different-Phenotype (%),[11],33%
same,Total Cell Count,[11],144
same,Population Apoptotic (%),[12],52%
same,Population Fragmented Nuclei (%),[12],33%
same,Population Healthy Nuclei (%),[12],54%
same,Population Hoechst High Intensity Objects (%),[12],3%
same,Population Membrane Permeable-Phenotype (%),[12],6%
same,Population Mitochondria Different-Phenotype (%),[12],4%
same,Population Mitotic Cells (%),[12],47%
same,Population Normal (%),[12],96%
same,Population Tubulin-Different-Phenotype (%),[12],48%
same,Total Cell Count,[12],157
